One test has as its system A549. The experiment in a line: Cytotoxicity against human A549 cells after 72 hrs by MTT assay. Type of test: functional, cell-based. As to conditions: A549, 72 h. The method in brief:
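A549 cells kept in log phase at 37 °C, 5% CO2, in F-12 Ham's with 15% foetal calf serum, penicillin 50 units mL^-1 and streptomycin. Seeded at 3–8 × 10^4 mL^-1, then treated 72 h with increasing concentrations, final solvent 0.5%. MTT absorbance at 540 nm as % of untreated control. IC50 taken from dose–survival curves.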

A further test relates to A-431. Put plainly: Cytotoxicity against human A431 cells after 72 hrs by MTT assay. The test is classed as functional, cell-based. The settings on record: A-431, 72 h. The method in brief:
(§1)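 Cells kept in log phase at 37 °C, 5% CO2, in RPMI-1640 with 10% foetal calf serum. Seeded at 3–8 × 10^4 mL^-1 according to growth rate. Treated 72 h with increasing drug concentrations, final solvent 0.5%. MTT read-out as absorbance at 540 nm, expressed as % of untreated control. IC50 taken from dose–survival curves.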
(Tetrazolium assays rely on reduction of a dye to a coloured formazan, in cell work by metabolically active cells.)

The test system of another test is MCF7. The experiment in a line: Cytotoxicity against human MCF7 cells after 72 hrs by MTT assay. As to conditions: MCF7, 72 h. The test is classed as functional, cell-based. The procedure, abridged: as §1
The subject of a further test is Salmonidae. The experiment in a line: Binding affinity to salmon testes DNA assessed as negative dichroic signal by linear dichroism experiment. The procedure, abridged:
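Flow linear dichroism on salmon testes DNA at 1.5 × 10^-3 M in ETN buffer (10 mM Tris, 10 mM NaCl, 1 mM EDTA, pH 7). DNA orientation by shear gradient at 500–700 rpm. Spectra recorded at 25 °C at [drug]/[DNA] ratios of 0, 0.02, 0.04 and 0.08, each spectrum accumulated four times. DNA concentration from ε260 6600 M^-1 cm^-1.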

Another test concerns 2008. Put plainly: Cytotoxicity against human 2008 cells after 72 hrs by MTT assay. Type of test: functional, cell-based. As to conditions: Homo sapiens, 2008, 72 h. The procedure, abridged: as §1
Another test relates to HL-60. Put plainly: Cytotoxicity against human HL60 cells after 72 hrs by MTT assay. Type of test: functional, cell-based. The settings on record: HL-60, 72 h. The method in brief:
as §1

The values below come from ChEMBL document CHEMBL1140883, “Synthesis and antitumor activity of novel amsacrine analogs: the critical role of the acridine moiety in determining their biological activity” (Bioorg Med Chem, 2009).

Active and inactive are the calls of the source. No cut-off for these calls is given here.

In general, IC50 refers to the point on the concentration scale where inhibition reaches its midpoint. High values mean weaker potency in that assay, low ones greater potency in that assay. `COc1cc(NS(C)(=O)=O)ccc1Nc1c2ccccc2nc2ccccc12` [AMSACRINE]: the IC50 worked out at 3.52 µM in the test on A549; 5.89 µM in the test with A-431; 5.13 µM with MCF7; 4.31 µM with 2008; 1.15 µM in the test on HL-60. Further, the outcome in the test on Salmonidae was Active.
Turning to `COc1cccc2c(Nc3ccc(NS(C)(=O)=O)cc3)c3ccc(=O)oc3nc12`, the IC50 in the test with A549, in the test with A-431, in the test with MCF7, with 2008 and in the test on HL-60 was greater than 100 µM throughout.
Regarding `COc1cc(NS(C)(=O)=O)ccc1Nc1c2ccccc2nc2oc(=O)ccc12`, the IC50 in the test with A549, in the test on A-431, in the test with MCF7, in the test with 2008 and in the test on HL-60 was greater than 100 µM in each case.
Turning to `COc1ccc2nc3oc(=O)ccc3c(Cl)c2c1`, the half-inhibitory concentration (IC50) in the test with A549 is greater than 100 µM; with A-431, 97 µM; in the test on MCF7 it was greater than 100 µM; with 2008, greater than 100 µM; with HL-60, greater than 100 µM.
On to `O=c1ccc2c(Cl)c3ccccc3nc2o1`, for which the IC50 was 62.9 µM in the test on A549; 54.3 µM in the test with A-431; greater than 100 µM with MCF7; 52.6 µM in the test on 2008; 39.5 µM in the test with HL-60.
For `COc1ccc2nc3oc(=O)ccc3c(Nc3ccc(NS(C)(=O)=O)cc3)c2c1`, in that order: greater than 100 µM, 55.6 µM, 60.6 µM, 68.2 µM and 47.3 µM.
For `COc1ccc2nc3oc(=O)ccc3c(Nc3ccc(NS(C)(=O)=O)cc3OC)c2c1`, in that order: greater than 100 µM, 85.7 µM, greater than 100 µM, greater than 100 µM and 95.2 µM.
For `COc1ccc2c(Cl)c3ccc(=O)oc3nc2c1`, in that order: 53.4 µM, greater than 100 µM, 50.1 µM, greater than 100 µM and 60.3 µM.
Regarding `COc1cccc2c(Cl)c3ccc(=O)oc3nc12`, the IC50 was 75.4 µM with A549; 55.3 µM in the test with A-431; 54.1 µM with MCF7; 60.6 µM in the test with 2008; 37.1 µM in the test on HL-60.
For `CS(=O)(=O)Nc1ccc(Nc2c3ccccc3nc3oc(=O)ccc23)cc1`, in that order: greater than 100 µM, 94.1 µM, greater than 100 µM, greater than 100 µM and 92.1 µM.
`COc1cc(NS(C)(=O)=O)ccc1Nc1c2ccc(=O)oc2nc2c(OC)cccc12`: the IC50 in the test on A549 is 81.5 µM; in the test with A-431, greater than 100 µM; with MCF7, greater than 100 µM; with 2008, greater than 100 µM; with HL-60, greater than 100 µM.
As to `COc1ccc2c(Nc3ccc(NS(C)(=O)=O)cc3)c3ccc(=O)oc3nc2c1`, the IC50 in the test on A549 is greater than 100 µM; in the test with A-431, 92.7 µM; in the test on MCF7, greater than 100 µM; in the test with 2008, greater than 100 µM; in the test with HL-60, greater than 100 µM.
